Rows were chosen to be rich in hits. Some 2.2% of all compounds tested hit in one or more screens of this group.
S100A4 MyoIIA – inhibitors of S100A4-myosin IIA peptide binding, primary screen, biochemical, fluorescence polarization, TAMRA-MyoIIA peptide. hit rate 0.14% among 360,000. AID 652163, 2013. inhibition, % at 10.7 µM;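 active = mean inhibition of at least 70% across replicates, with every replicate also reaching that level; inconclusive = mean inhibition reaches 70% but some replicates fall short; inactive = mean inhibition below 70%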
Target sequence (P26447 whole entry, looked up): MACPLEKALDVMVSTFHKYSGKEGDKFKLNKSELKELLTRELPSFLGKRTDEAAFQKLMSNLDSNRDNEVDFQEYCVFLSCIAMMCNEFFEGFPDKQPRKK
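Test system: S100A4 monomer protein. Medium: HEPES buffer with Ca2+, pH 7.2. Reagent: fluorescent myosin IIA peptide, 5 nM. Compound dosing: single-point compound testing. Timing: 5 min between mix addition and reading. Benchmarks: DMSO neutral and TFP positive wells.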
F508del corr – F508del CFTR correction, initial screen, CFBE line, single point; CFBE cells, YFP halide quenching; stimulated with forskolin plus potentiator P3; % fluorescence drop versus neutral controls; activity (quench increase), % at 7.58 µM; hit rate 0.36% among 350,000; AID 720511, 2013;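 active = mean added fluorescence quench of at least 8% versus neutral control, with both replicates also reaching 8%; inconclusive = only one of the mean or replicate conditions met; inactive = mean below 8% and not both replicates reaching 8%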;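 also: cells transiently co-express mutant CFTR-F508del with the halide-sensitive YFP; corrector assay measuring rescue of mutant channel to the surface after 24 h compound exposure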
FGF22 binding-1 – binders of human FGF22 protein, primary screen, FGF22 synaptogenesis inhibitor project, biophysical, thermal shift, single point; Fibroblast growth factor 22 (Homo sapiens), Q9HCT0; recombinant FGF22 thermal shift, SYPRO orange fluorescence; percent of sucrose octasulfate shift, DMSO zero; activity (Tm shift, normalised), % at 9.99 µM; hit rate 1.5% among 340,000; AID 651658, 2012;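 active = mean Tm shift, scaled 0 neutral to 100 positive control, at about 1.3% or above, every replicate too, limit read from the data; inconclusive = no clear call, values can overlap the other calls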
dFosB activator – activators of delta FosB homodimer, primary screen, biochemical, fluorescence polarization, TAMRA-CDK5 oligo, single point. purified delta FosB; percent of positive-control signal above neutral wells. Protein FosB (Mus musculus), P13346. activation, % at 25 µM. hit rate 0.99% among 340,000;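 active = mean activation above about 17%, with every replicate also reaching it, limit read from the data, passing the limit was not always enough; inconclusive = only one of the two conditions met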
Target sequence (P13346 whole entry, looked up): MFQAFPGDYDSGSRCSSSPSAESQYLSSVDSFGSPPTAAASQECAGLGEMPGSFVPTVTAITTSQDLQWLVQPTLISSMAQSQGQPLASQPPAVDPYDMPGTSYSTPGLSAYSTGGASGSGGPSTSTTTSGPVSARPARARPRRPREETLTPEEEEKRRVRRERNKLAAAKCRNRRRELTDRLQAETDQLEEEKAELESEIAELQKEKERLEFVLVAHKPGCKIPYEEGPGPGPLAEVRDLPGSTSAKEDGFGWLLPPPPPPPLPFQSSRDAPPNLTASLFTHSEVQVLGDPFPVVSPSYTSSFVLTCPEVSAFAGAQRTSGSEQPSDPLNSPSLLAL
FGF22 binding-2 – binders of human FGF22 protein, dose response, FGF22 synaptogenesis inhibitor project, biophysical, thermal shift, cherry-pick retest; shares compounds with FGF22 binding-1; recombinant FGF22 thermal shift, SYPRO orange fluorescence; thermal shift activity, °C (ΔTm) at 38 µM; hit rate 2% among 1,000; AID 720646, 2013;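 active = fitted rise in melting shift crosses a set limit at or below the top valid dose tested; inconclusive = flat fit at mid-level activity, or a poor quality fit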
FGF22 TSA – binders of human FGF22 protein, dose response, FGF22 synaptogenesis inhibitor project, biophysical, thermal shift, dry powder; Tm shift (activity), % at 38 µM; shares compounds with FGF22 binding-1; Thermal shift assay, SYPRO orange, melting temperature shift; 50 tested, under 10 active;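 active = compounds whose fitted dose curve of melting temperature shift rises past a set threshold within the tested doses; inconclusive = flat curve at moderate activity, or poor curve fit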
SYPRO no-protein – compound-only thermal shift signal without protein, dose response, artefact control for FGF22 binder project, biochemical, cherry-picked samples, RT-PCR instrument. shares compounds with FGF22 binding-1. compound-only SYPRO orange thermal shift counter-screen, no protein. AC50, µM (titrated, usually from 38 µM). hit rate 2% among 1,000;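 active = rising signal whose fitted curve reaches the 0.54 level within the top valid dose, showing a melting point, actives reach about 13 µM in these data; inactive = the rest, including activity in the opposite direction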; also: value is where the raw curve crosses a fixed level and not half-maximal
* hit, by the source's call; i = inactive; ? = inconclusive; . = not tested or not shown; [ ] = remark or other dose.

SMILES	S100A4 MyoIIA	F508del corr	FGF22 binding-1	dFosB activator	FGF22 binding-2	SYPRO no-protein	others
O=C(N/N=C/c1ccncc1)c1cccc(N/N=C/c2ccncc2)c1	-4	0	1.5*	-10	0.004	i
C[C@@H]1CN([C@H](C)CO)S(=O)(=O)c2ccc(/C=C/c3ccccc3)cc2O[C@H]1CN(C)Cc1ccc(C(=O)O)cc1	5	-1	0	.	.	.
Cc1nn(Cc2ccccc2Cl)c(Cl)c1/C=C/C(=O)OCC(=O)NC(N)=O	.	.	.	2	.	.
O=C(N/N=C/c1ccc(O)cc1)c1cccc(N/N=C/c2ccc(O)cc2)c1	-12	3	1.7*	-7	0.26	i
C[C@H]1CN([C@@H](C)CO)C(=O)Cc2cc(NS(=O)(=O)c3ccc(Cl)cc3)ccc2O[C@@H]1CN(C)C(=O)NC1CCCCC1	-7	1	0	.	.	.
O=C(N/N=C/c1ccc(Cl)cc1)c1ccc2nc[nH]c2c1	4	-1	2.5*	.	0.017	i
Cc1ccc(-c2c[n+](CC(=O)Nc3ccc(C)cc3C)c3n2CCC3)cc1	-4	1	14*	-4	0.24	i
O=C(C[C@H]1CC[C@@H]2[C@H](COC[C@@H](O)CN2S(=O)(=O)c2ccc(Cl)cc2)O1)N[C@@H]1CCN(Cc2ccccc2)C1	4	-1	0	.	.	.
CCOC(=O)[C@@H]1[C@H]2COc3ccccc3[C@@H]2N2C(=O)N(c3ccc(C)cc3)C(=O)[C@@]12C	-3	0	0	-9	.	.
O=C(NC[C@H]1CC[C@@H]2[C@@H](CN2Cc2ccc(Oc3ccccc3)cc2)O1)C1CCOCC1	-1	0	.	.	.	.
O=[N+]([O-])c1cc(Cl)ccc1N1CCOCC1	-1	3	0	6	.	.
C/C=C/c1cnc2c(c1)C(=O)N([C@@H](C)CO)C[C@H](C)[C@H](CN(C)S(=O)(=O)c1ccc(F)cc1)O2	8	0	0	.	.	.
CNc1nc(N)c([N+](=O)[O-])c(NC2CCCCC2)n1	-1	1	1	-12	.	.
Cn1c(=O)c2c(ncn2CC(=O)NC(C)(C)C)n(C)c1=O	-2	0	0	3	.	.
O=C(C[C@@H]1CC[C@H]2[C@@H](COC[C@@H](O)CN2Cc2cccc(C(F)(F)F)c2)O1)NCc1ccncc1	4	-3	14*	.	0.001	i
C[C@H](CO)N1C[C@H](C)[C@@H](CN(C)CC2CCCCC2)Oc2c(NC(=O)c3cnccn3)cccc2C1=O	.	-4	0	.	.	.
COc1cc2ccccc2cc1C(=O)OCC(=O)c1c(N)n(C)c(=O)n(C)c1=O	1	-1	17*	-15	0.074	i
COc1ccc(S(=O)(=O)N[C@H]2CC[C@H](CC(=O)N3CCc4ccccc4C3)O[C@@H]2CO)cc1	5	1	17*	.	-0.011	i
Cc1c(C(=O)OCC(O)=C(C#N)c2nc3ccccc3[nH]2)oc2ccc(Br)cc12	-6	0	0	-1	.	.
COc1ccc(S(=O)(=O)Nc2ccc3c(c2)CC(=O)N([C@H](C)CO)C[C@@H](C)[C@H](CN(C)CC2CCCCC2)O3)cc1	0	-1	0	.	.	.
CS(=O)(=O)Nc1ccc2c(c1)[C@H]1C[C@@H](CC(=O)NCc3ccccn3)O[C@H](CO)[C@H]1O2	1	-2	0	.	.	.
CC(C)n1c(=O)c2ccccc2n1Cc1cn(-c2ccc(Cl)cc2)nn1	-1	-1	2.6*	.	0.39	i
COc1ccc2c3c(n(C)c2c1)[C@@H](CO)N(C(=O)Cc1ccccn1)CC31CN(CC2CCOCC2)C1	11	-1	0	.	.	.
